Experimental data reported in ChEMBL document CHEMBL4680134, “Structural optimization of natural product nordihydroguaretic acid to discover novel analogues as AcrB inhibitors” (Eur J Med Chem, 2020).
The source made the active and inactive calls. The calls are words filed in the database; no cut-off is given here.

Key:
[1] = biological target: T1, Multidrug efflux pump subunit AcrB (Escherichia coli (strain K12)) (UniProt P31224); assay: Inhibition of AcrB in Escherichia coli BW25113 assessed as potentiation of erythromycin induced antibacterial activity by measuring erythromycin MIC at 8 ug/ml measured after 18 hrs by checkerboard titration method (reference value: 64 ug/ml); settings: dose 8.0 µg/ml
T1 sequence (whole entry): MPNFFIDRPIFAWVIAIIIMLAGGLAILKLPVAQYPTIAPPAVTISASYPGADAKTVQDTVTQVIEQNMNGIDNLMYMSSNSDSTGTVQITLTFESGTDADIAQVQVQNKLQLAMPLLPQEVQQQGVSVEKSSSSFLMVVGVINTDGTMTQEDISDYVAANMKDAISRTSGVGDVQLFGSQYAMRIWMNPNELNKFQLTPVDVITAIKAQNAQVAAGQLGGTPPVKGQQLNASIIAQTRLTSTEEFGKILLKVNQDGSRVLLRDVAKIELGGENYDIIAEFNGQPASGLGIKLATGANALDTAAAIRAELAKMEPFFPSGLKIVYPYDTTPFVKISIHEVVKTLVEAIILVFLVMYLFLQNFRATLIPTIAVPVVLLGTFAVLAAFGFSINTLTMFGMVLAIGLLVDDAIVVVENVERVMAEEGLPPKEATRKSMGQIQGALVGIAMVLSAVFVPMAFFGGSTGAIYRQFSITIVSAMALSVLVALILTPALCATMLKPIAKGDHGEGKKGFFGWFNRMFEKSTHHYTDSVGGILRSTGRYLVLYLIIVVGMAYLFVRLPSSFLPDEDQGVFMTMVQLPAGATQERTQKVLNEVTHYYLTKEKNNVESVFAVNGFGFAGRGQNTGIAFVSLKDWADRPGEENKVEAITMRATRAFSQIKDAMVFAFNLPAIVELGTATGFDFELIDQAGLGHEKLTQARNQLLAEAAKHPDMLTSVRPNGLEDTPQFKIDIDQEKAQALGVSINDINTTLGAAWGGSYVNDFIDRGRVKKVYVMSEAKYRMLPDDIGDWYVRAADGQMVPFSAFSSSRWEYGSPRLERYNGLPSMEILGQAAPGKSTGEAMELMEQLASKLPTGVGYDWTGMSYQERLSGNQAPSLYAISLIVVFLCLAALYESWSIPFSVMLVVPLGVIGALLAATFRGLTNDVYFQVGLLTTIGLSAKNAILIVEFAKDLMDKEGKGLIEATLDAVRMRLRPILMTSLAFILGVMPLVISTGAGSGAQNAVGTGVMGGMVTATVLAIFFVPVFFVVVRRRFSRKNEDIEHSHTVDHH

[2] = biological target: T1, Multidrug efflux pump subunit AcrB (Escherichia coli (strain K12)); assay: Inhibition of AcrB in Escherichia coli BW25113 assessed as potentiation of tetraphenylphosphonium induced antibacterial activity by measuring tetraphenylphosphonium MIC at 128 ug/ml measured after 18 hrs by checkerboard titration method (reference value: 1024 ug/ml); settings: dose 128.0 µg/ml
[3] = biological target: T1, Multidrug efflux pump subunit AcrB (Escherichia coli (strain K12)); assay: Inhibition of AcrB in Escherichia coli BW25113 assessed as potentiation of tetraphenylphosphonium induced antibacterial activity by measuring tetraphenylphosphonium MIC at 8 ug/ml measured after 18 hrs by checkerboard titration method (reference value: 1024 ug/ml); settings: dose 8.0 µg/ml
[4] = biological target: T1, Multidrug efflux pump subunit AcrB (Escherichia coli (strain K12)); assay: Inhibition of AcrB in Escherichia coli BW25113 assessed as potentiation of chloramphenicol induced antibacterial activity by measuring chloramphenicol MIC at 8 ug/ml measured after 18 hrs by checkerboard titration method (reference value: 8 ug/ml); settings: dose 8.0 µg/ml
[5] = biological target: T1, Multidrug efflux pump subunit AcrB (Escherichia coli (strain K12)); assay: Inhibition of AcrB in Escherichia coli BW25113 assessed as potentiation of rifampicin induced antibacterial activity by measuring rifampicin MIC at 16 ug/ml measured after 18 hrs by checkerboard titration method (reference value: 16 ug/ml); settings: dose 16.0 µg/ml
[6] = biological target: T1, Multidrug efflux pump subunit AcrB (Escherichia coli (strain K12)); assay: Inhibition of AcrB in Escherichia coli BW25113 assessed as potentiation of rifampicin induced antibacterial activity by measuring rifampicin MIC at 128 ug/ml measured after 18 hrs by checkerboard titration method (reference value: 16 ug/ml); settings: dose 128.0 µg/ml
[7] = biological target: T1, Multidrug efflux pump subunit AcrB (Escherichia coli (strain K12)); assay: Inhibition of AcrB in Escherichia coli BW25113 assessed as potentiation of levofloxacin induced antibacterial activity by measuring levofloxacin MIC at 8 ug/ml measured after 18 hrs by checkerboard titration method (reference value: 0.06 ug/ml); settings: dose 8.0 µg/ml
[8] = biological target: T1, Multidrug efflux pump subunit AcrB (Escherichia coli (strain K12)); assay: Inhibition of AcrB in Escherichia coli BW25113 assessed as potentiation of rifampicin induced antibacterial activity by measuring rifampicin MIC at 32 ug/ml measured after 18 hrs by checkerboard titration method (reference value: 16 ug/ml); settings: dose 32.0 µg/ml
[9] = biological target: T1, Multidrug efflux pump subunit AcrB (Escherichia coli (strain K12)); assay: Inhibition of AcrB in Escherichia coli BW25113 assessed as potentiation of tetraphenylphosphonium induced antibacterial activity by measuring tetraphenylphosphonium MIC at 64 ug/ml measured after 18 hrs by checkerboard titration method (reference value: 1024 ug/ml); settings: dose 64.0 µg/ml
[10] = biological target: T1, Multidrug efflux pump subunit AcrB (Escherichia coli (strain K12)); assay: Inhibition of AcrB in Escherichia coli BW25113 assessed as potentiation of rifampicin induced antibacterial activity by measuring rifampicin MIC at 8 ug/ml measured after 18 hrs by checkerboard titration method (reference value: 16 ug/ml); settings: dose 8.0 µg/ml
[11] = biological target: T1, Multidrug efflux pump subunit AcrB (Escherichia coli (strain K12)); assay: Inhibition of AcrB in Escherichia coli BW25113 assessed as potentiation of erythromycin induced antibacterial activity by measuring erythromycin MIC at 64 ug/ml measured after 18 hrs by checkerboard titration method (reference value: 64 ug/ml); settings: dose 64.0 µg/ml
[12] = biological target: T1, Multidrug efflux pump subunit AcrB (Escherichia coli (strain K12)); assay: Inhibition of AcrB in Escherichia coli BW25113 assessed as potentiation of levofloxacin induced antibacterial activity by measuring levofloxacin MIC at 16 ug/ml measured after 18 hrs by checkerboard titration method (reference value: 0.06 ug/ml); settings: dose 16.0 µg/ml
[13] = biological target: T1, Multidrug efflux pump subunit AcrB (Escherichia coli (strain K12)); assay: Inhibition of AcrB in Escherichia coli BW25113 assessed as potentiation of tetraphenylphosphonium induced antibacterial activity by measuring tetraphenylphosphonium MIC at 256 ug/ml measured after 18 hrs by checkerboard titration method (reference value: 1024 ug/ml); settings: dose 256.0 µg/ml
[14] = biological target: T1, Multidrug efflux pump subunit AcrB (Escherichia coli (strain K12)); assay: Inhibition of AcrB in Escherichia coli BW25113 assessed as potentiation of erythromycin induced antibacterial activity by measuring erythromycin MIC at 256 ug/ml measured after 18 hrs by checkerboard titration method (reference value: 64 ug/ml); settings: dose 256.0 µg/ml
[15] = biological target: T1, Multidrug efflux pump subunit AcrB (Escherichia coli (strain K12)); assay: Inhibition of AcrB in Escherichia coli BW25113 assessed as reduction in glucose-induced nile red efflux at 50 to 100 uM preincubated for 15 mins followed by nile red addition and incubated for 3 hrs in shaker in presence of CCCP by fluorimetric analysis; settings: dose 50-100 µM, time 195.0 min
Summary of the method: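 Whole-cell efflux: wild-type and ΔAcrB cells preloaded with Nile Red, with or without compound, before fluorescence readings. Efflux triggered at 100 s with 0.2% glucose and followed by fluorometry. The ΔAcrB strain marks maximal accumulation. Triplicate experiments with different cell batches.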

[16] = biological target: T1, Multidrug efflux pump subunit AcrB (Escherichia coli (strain K12)); assay: Inhibition of AcrB in Escherichia coli BW25113 assessed as potentiation of chloramphenicol induced antibacterial activity by measuring chloramphenicol MIC at 256 ug/ml measured after 18 hrs by checkerboard titration method (reference value: 8 ug/ml); settings: dose 256.0 µg/ml

| Compound | MIC [1] [mg/L] | MIC [2] [mg/L] | MIC [3] [mg/L] | MIC [4] [mg/L] | MIC [5] [mg/L] | MIC [6] [mg/L] | MIC [7] [mg/L] | MIC [8] [mg/L] | MIC [9] [mg/L] | MIC [10] [mg/L] | MIC [11] [mg/L] | MIC [12] [mg/L] | MIC [13] [mg/L] | MIC [14] [mg/L] | inhibition [15] | MIC [16] [mg/L] |
| --- | --- | --- | --- | --- | --- | --- | --- | --- | --- | --- | --- | --- | --- | --- | --- | --- |
| Nc1ccc(C(=O)NCCc2ccc(O)c(O)c2)cc1 | 64 | 512 | 1020 | 8 | 16 | 16 | 0.06 | 16 | 1020 | 16 | 32 | 0.06 | – | – | – | – |
| C[C@H](Cc1ccc(O)c(O)c1)[C@@H](C)Cc1ccc(O)c(O)c1 [MASOPROCOL] | – | 128 | – | – | – | 16 | – | 16 | 1020 | – | 64 | – | 64 | 32 | Active | 2 |
| O=C(NCCc1ccc(O)c(O)c1)c1ccc(O)c(O)c1 | 64 | 512 | 1020 | 8 | 16 | 16 | 0.06 | 16 | 512 | 16 | 32 | 0.06 | – | – | – | – |
| Oc1ccc(CCCCCCc2ccc(O)c(O)c2)cc1O | – | 512 | – | – | 16 | 16 | – | 16 | 512 | – | 64 | 0.06 | 512 | 64 | Active | 8 |
| Oc1ccc(CCCCc2cc(O)c(O)c(O)c2)cc1O | – | 256 | – | – | 16 | 16 | – | 16 | 512 | – | 32 | 0.06 | 256 | 32 | – | 1 |
| Nc1cc(N)cc(C(=O)NCCc2ccc(O)c(O)c2)c1 | 64 | 512 | 512 | 8 | 16 | 16 | 0.06 | 16 | 512 | 16 | 32 | 0.06 | – | – | – | – |
| Oc1ccc(CCCCc2ccc(Cl)cc2)cc1O | – | 512 | – | – | 16 | 16 | – | 16 | 512 | – | 64 | 0.06 | 512 | 64 | Active | 16 |
| Oc1ccc(CCCCCCCc2ccc(O)c(O)c2)cc1O | – | 512 | – | – | 16 | 16 | – | 16 | 512 | – | 64 | 0.06 | 512 | 64 | – | 8 |
| Oc1ccc(CCCCCc2ccc(O)c(O)c2)cc1O | – | 512 | – | – | 16 | 16 | – | 16 | 1020 | – | 64 | 0.06 | 32 | 64 | – | 8 |
